Test results as given in the RNAGym collection of RNA variant scans (doi:10.1126/science.aae0568).
Fewer inactive variants are shown than the library holds.

B1: tRNA (parent)
chain: GUUCCGUUGGCGUAAUGGUAACGCGUCUCCCUCCUAAGGAGAAGACUGCGGGUUCGAGUCCCGUACGGAACG

Variants of: B1
Test: yeast fitness relative to wild type (ratio to wild type); higher = fitter; tRNA-Arg(CCU), competitive growth, 37 C, YPD
How it was run: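 Variants of the tRNA-Arg(CCU) gene, chemically synthesised with a 3% per-site mutation rate at 69 sites, were placed at the native genomic locus in Saccharomyces cerevisiae. The pooled strains were competed in YPD at 37°C for 24 hours in six parallel replicates. Gene amplicons from the start population and from each end population were read by 100-nucleotide paired-end sequencing. Darwinian fitness relative to wild type came from changes in genotype frequencies; genotypes needed ≥ 100 starting reads, and estimates < 0.5 were set to 0.5.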

With G12C G25A A45C as the variant, how does the yeast fitness read?
Its yeast fitness is 0.543.

With U13A C27G U32C A45G U64A as the variant, how does the yeast fitness read?
The yeast fitness was at most 0.5.

For U13A A21C G44A, which yeast fitness is on record?
The yeast fitness was at most 0.5.

Which yeast fitness does the source give for G12C U35G G58A G67A here?
Its yeast fitness is 0.706.

Which yeast fitness does the source give for G12C C33U G50C A70U here?
Its yeast fitness is 0.509.

Which yeast fitness does the source give for U13A C33A A36U G68C here?
Its yeast fitness is at most 0.5.

For U13A A21C A37G A42G, which yeast fitness is on record?
Its yeast fitness is at most 0.5.

For G12C G25C, which yeast fitness is on record?
Its yeast fitness is 0.762.

Which yeast fitness does the source give for U13A A15U G17C C61A here?
The yeast fitness was at most 0.5.

With U13A A42C C62A as the variant, how does the yeast fitness read?
Its yeast fitness is 0.57.

For U13A C27G A42U A69U, which yeast fitness is on record?
Its yeast fitness is 0.687.

For U13A C27U C62U, which yeast fitness is on record?
Its yeast fitness is 0.786.

For U13A A45C C60A, which yeast fitness is on record?
Its yeast fitness is at most 0.5.

Which yeast fitness does the source give for U13A C31G C46G A69U here?
The yeast fitness was 0.624.

With U13A C31A G44A A57G A65C A70U as the variant, how does the yeast fitness read?
Its yeast fitness is at most 0.5.

Which yeast fitness does the source give for G12C G67A A69C here?
Its yeast fitness is at most 0.5.

For G12C G67A A69G, which yeast fitness is on record?
Its yeast fitness is 0.534.

Which yeast fitness does the source give for U13A C31G C33U A37C A65U here?
The yeast fitness was at most 0.5.

With G12C C60G as the variant, how does the yeast fitness read?
The yeast fitness was 0.641.

Which yeast fitness does the source give for G12C C60U here?
The yeast fitness was 0.726.

For G12C C34A G44C, which yeast fitness is on record?
The yeast fitness was at most 0.5.

With U13A A14C G18A G44A C66G as the variant, how does the yeast fitness read?
The yeast fitness was at most 0.5.

For U13A A21U C22G U32C A42C G48C C55G, which yeast fitness is on record?
Its yeast fitness is at most 0.5.

Which yeast fitness does the source give for U13A A57G A69C here?
Its yeast fitness is 0.503.

With G12C U54G as the variant, how does the yeast fitness read?
The yeast fitness was 0.657.

For U13A C22A A65G, which yeast fitness is on record?
The yeast fitness was 1.06.

With G12C G38C as the variant, how does the yeast fitness read?
Its yeast fitness is 0.54.

With G12C G18C C55U C60G as the variant, how does the yeast fitness read?
The yeast fitness was at most 0.5.

For G12C G39A, which yeast fitness is on record?
The yeast fitness was 0.75.

Which yeast fitness does the source give for G12C U28G here?
Its yeast fitness is 0.696.

Which yeast fitness does the source give for U13A C29U A42U here?
Its yeast fitness is 0.568.

With G12C U26A C33A C34G as the variant, how does the yeast fitness read?
Its yeast fitness is 0.55.

With G12C U32C G41C A57G as the variant, how does the yeast fitness read?
The yeast fitness was at most 0.5.

For G12C C30U A36C A40U, which yeast fitness is on record?
The yeast fitness was at most 0.5.

For U13A C22G C29G A40U U54C C61G, which yeast fitness is on record?
The yeast fitness was at most 0.5.

With U13A C22U A57U as the variant, how does the yeast fitness read?
Its yeast fitness is at most 0.5.

For U13A A70C, which yeast fitness is on record?
The yeast fitness was 1.03.

For U13A A70G, which yeast fitness is on record?
Its yeast fitness is 0.937.

For U13A A70U, which yeast fitness is on record?
The yeast fitness was 1.04.

Which yeast fitness does the source give for U13A A40G A57U G68A here?
The yeast fitness was 0.524.

Which yeast fitness does the source give for U13A C22G C24A G39C A43C G44C U47C C61U here?
Its yeast fitness is at most 0.5.

For G12C U13C A20C C24G G39C U64A, which yeast fitness is on record?
The yeast fitness was at most 0.5.

For G12C C33G G44C, which yeast fitness is on record?
The yeast fitness was 0.572.

Which yeast fitness does the source give for G12C G41C here?
Its yeast fitness is 0.748.

With U13A A15C C33G G52A as the variant, how does the yeast fitness read?
Its yeast fitness is at most 0.5.

With G12C C30G C62A as the variant, how does the yeast fitness read?
Its yeast fitness is at most 0.5.

With U13A A42G U47A as the variant, how does the yeast fitness read?
Its yeast fitness is 0.542.

With G12C G48A A69U as the variant, how does the yeast fitness read?
The yeast fitness was 0.836.

Which yeast fitness does the source give for U13A C22G C24G A36U A40C here?
The yeast fitness was 0.58.

With U13A C27G U28A A65U A70U as the variant, how does the yeast fitness read?
Its yeast fitness is 0.543.

Which yeast fitness does the source give for G12C G18C G58C here?
Its yeast fitness is at most 0.5.

Which yeast fitness does the source give for U13A C30G U54C here?
The yeast fitness was at most 0.5.

With U13A C61A C62U C66U as the variant, how does the yeast fitness read?
Its yeast fitness is at most 0.5.

For G12C G41C A57G, which yeast fitness is on record?
Its yeast fitness is 0.562.

Which yeast fitness does the source give for G12C U28G A37G G41A G48A G67C here?
The yeast fitness was at most 0.5.

For U13A A20U C27U A42G U54C, which yeast fitness is on record?
The yeast fitness was at most 0.5.

Which yeast fitness does the source give for U13A C29U A40C here?
The yeast fitness was 0.54.

Which yeast fitness does the source give for U13A C24U C55A G58C here?
Its yeast fitness is at most 0.5.

For G12C U16A C24G G48C, which yeast fitness is on record?
Its yeast fitness is at most 0.5.

For U13A C46G U53C C62U A69C, which yeast fitness is on record?
The yeast fitness was at most 0.5.

Which yeast fitness does the source give for G12C U35C A37G G38A A45U A70G here?
The yeast fitness was at most 0.5.

For G12C U19A C27G G44C, which yeast fitness is on record?
The yeast fitness was at most 0.5.

For U13A C49A G63A, which yeast fitness is on record?
The yeast fitness was at most 0.5.

With G12C G17A C49A G56A as the variant, how does the yeast fitness read?
Its yeast fitness is at most 0.5.

Which yeast fitness does the source give for U13A A20G C24U U35C G58C here?
Its yeast fitness is 0.632.

Which yeast fitness does the source give for U13A C24U C30A C60U here?
The yeast fitness was at most 0.5.

With G12C C33G C34U A36C A43G G52A G58C U64G A65G as the variant, how does the yeast fitness read?
Its yeast fitness is at most 0.5.

Which yeast fitness does the source give for U13A A36U A45U G52C A57U here?
The yeast fitness was at most 0.5.

For G12C G25A U54C, which yeast fitness is on record?
The yeast fitness was 0.635.

For U13A A14U A20U, which yeast fitness is on record?
The yeast fitness was 0.835.

Which yeast fitness does the source give for U13A C33U A45C C46G A69U here?
The yeast fitness was 0.579.

Which yeast fitness does the source give for U13A C34U A40U A65C here?
Its yeast fitness is at most 0.5.

Which yeast fitness does the source give for U13A A21C C33U G52A A57G G67U here?
Its yeast fitness is at most 0.5.

For U13A C30U C34U A42G G63A, which yeast fitness is on record?
The yeast fitness was at most 0.5.

For G12C C30U C31U, which yeast fitness is on record?
The yeast fitness was 0.611.

Which yeast fitness does the source give for U13A A37U G68A here?
The yeast fitness was 0.637.

Which yeast fitness does the source give for G12C C33G A37G A40C C49G here?
Its yeast fitness is at most 0.5.

With U13A C30U U47A U59A C60U C62G as the variant, how does the yeast fitness read?
Its yeast fitness is at most 0.5.

Which yeast fitness does the source give for U13A A65U A69C here?
Its yeast fitness is at most 0.5.

For U13A C33A A36U, which yeast fitness is on record?
The yeast fitness was 0.544.

With G12U A36G A69U as the variant, how does the yeast fitness read?
The yeast fitness was 0.733.

With G12C G17A C46G as the variant, how does the yeast fitness read?
The yeast fitness was 0.584.

With U13A A20G A36C G41C C61U as the variant, how does the yeast fitness read?
The yeast fitness was 0.62.
